Results collected from several papers.
Lines come from different studies, so protocols differ.
Organism: Plasmodium falciparum
Observed: parasite growth

| Compound | method | strain | time | setting | IC50 |
| --- | --- | --- | --- | --- | --- |
| Cc1cc(NCCc2ccccc2)nc(N=C(N)Nc2ccc(Cl)cc2)n1 | SYBR Green |  |  | blood stage | 280 nM |
| CCCCCCCCCCCCCC(O)CC(O)CO (stereo not drawn) |  | W2 |  | drug-resistant strain, blood stage | 40.8 µg/mL |
| Clc1ccc2c(nc(N3CCNCC3)n2Cc2ccccc2)c1-c1ccncc1 |  | NF54 |  | blood stage | 2170 nM |
| O=C(O)c1ccc(F)cc1NC(=O)c1ccccc1-c1ccccc1 | resazurin | NF54 | 48 h | gametocyte | > 10000 nM |
| COc1ccc2[nH]c(-c3ccc(Cc4ccc(OC(F)(F)F)cc4)cc3)c(C)c(=O)c2c1 |  | 3D7 |  | blood stage | > 350 nM |
| CCc1ccc(C2=NC(=Cc3ccc(CCCCCCCCCC(C)O)[nH]3)C(OC)=C2)[nH]1 (stereo not drawn) |  | D6 |  | blood stage | 17 nM |
| Clc1ccc2c(c1)nc(NCCNCc1ccncc1)n2Cc1ccccc1 |  | NF54 |  | blood stage | 2280 nM |
| CCN(CC)CCCC(C)Nc1ccnc2cc(Cl)ccc12 (stereo not drawn) |  |  |  |  | 201 nM |
| c1ccc(Cn2c(N3CCNCC3)nc3cc(-c4cc[nH]n4)ccc32)cc1 |  | NF54 |  | blood stage | > 10000 nM |
| COc1cccc(N2CCN(C3=Nc4c(F)cccc4[C@H](CC(=O)O)N3c3cc(C(F)(F)F)ccc3OC)CC2)c1 | SYBR Green |  |  | blood stage | 9950 nM |
| Clc1ccc2c(c1)nc(NCc1ccccn1)n2Cc1ccccc1 |  | NF54 |  | blood stage | > 10000 nM |
| O=C(Nc1ccnc(C(F)(F)F)c1)Nc1cccc2c1OC(F)(F)O2 |  | NF54 |  | blood stage | 700 nM |
| O=C(Nc1cc(F)ccc1C(=O)O)c1ccc(-c2ccccc2)cc1 |  | NF54 | 48 h | blood stage | > 10000 nM |
| CO[C@H]1/C=C/O[C@@]2(C)Oc3c(C)c(O)c4c(O)c(c(/C=N/N5CCN(C)CC5)c(O)c4c3C2=O)NC(=O)/C(C)=C\C=C[C@H](C)[C@H](O)[C@@H](C)[C@@H](O)[C@@H](C)[C@H](OC(C)=O)[C@@H]1C | SYBR Green |  |  | blood stage | 7810 nM |
| C[C@@H]1CC[C@H]2[C@@H](C)C(=O)O[C@@H]3O[C@@]4(C)CC[C@@H]1[C@]32OO4 |  | W2 |  | drug-resistant strain, blood stage | 0.009 µg/mL |
| COc1cc(NC(C)CCCNCOC(=O)NCCCC(C)Nc2cc(OC)cc3cccnc23)c2ncccc2c1.Cl.Cl (stereo not drawn) |  | W2 |  | drug-resistant strain, blood stage | 2.7 µg/mL |
| NC(N)=Nc1ccc(-c2ccc(-c3ccc(N=C(N)N)c(Cl)c3)o2)cc1Cl | SYBR Green |  |  | blood stage | 249 nM |
| C#CCCCCCCCCCCCC(O)CC(O)CO (stereo not drawn) |  | W2 |  | drug-resistant strain, blood stage | 32.5 µg/mL |
| c1ccc(Oc2ccc(-c3cc(C4CCOCC4)[nH]n3)cc2)cc1 | SYBR Green |  |  | blood stage | 70200 nM |
| O=C(Nc1ccccc1C(=O)O)c1ccc(-c2ccc(F)cc2)cc1 | resazurin | NF54 | 48 h | gametocyte | > 10000 nM |

| Compound | method | strain | time | setting | IC50 |
| --- | --- | --- | --- | --- | --- |
| Cc1ccc(-c2ccc3ncc4c(c3c2)n(-c2cccc(C(F)(F)F)c2)c(=O)n4C)cn1 | resazurin | 3D7 |  | gametocyte | < 100 nM |
| C[C@@]12CC[C@@H](O)[C@]3(C)C4=CC(=O)OCC4=C[C@@H](OC1=O)C23 (stereo partly drawn) |  | W2 | 72 h | drug-resistant strain, blood stage | 0.67 µg/mL |
| COC1=CC(c2ccc[nH]2)=NC1=Cc1ccc(CCCCCCCCCCO)[nH]1 |  | D6 |  | blood stage | 108 nM |
| O=C(Nc1ccccc1-c1nc2c(C(=O)O)cccc2o1)c1ccccc1 | SYBR Green |  |  | blood stage | 75800 nM |
| C[C@@H]1CC[C@H]2[C@@H](C)C(=O)O[C@@H]3O[C@@]4(C)CC[C@@H]1[C@]32OO4 |  | D6 | 72 h | blood stage | 0.0047 µg/mL |
| COC1=CC(c2ccco2)=NC1=Cc1ccc(CCCCCCCCCC(C)O)[nH]1 (stereo not drawn) |  | D6 |  | blood stage | > 2500 nM |
| C/C=C/C=C/C=C/c1c(O)cc(CC=C(C)C)c(O)c1C=O |  | D6 | 72 h | blood stage | 1.8 µg/mL |
| CCN(CC)CCCC(C)Nc1ccnc2cc(Cl)ccc12 (stereo not drawn) |  | D6 | 72 h | blood stage | 0.01 µg/mL |
| CC(C)Cn1c(=O)n(C)c(=O)c2c(-c3cncn3C)n(Cc3cccc4ccccc34)nc21 | SYBR Green |  |  | blood stage | 4820 nM |
| CS(=O)(=O)c1ccc2c(c1)nc(C1CCNCC1)n2Cc1ccccc1 |  | NF54 |  | blood stage | > 10000 nM |
| COc1ccccc1-c1ccccc1C(=O)Nc1c(C)cccc1C(=O)O | resazurin | NF54 | 48 h | gametocyte | > 10000 nM |
| NCCCNc1nc2ccccc2n1Cc1ccccc1 |  | NF54 |  | blood stage | 4090 nM |
| CN1CCN(C2CCN(c3nccc4[nH]c(-c5cccc(C#N)c5)nc34)CC2)CC1 |  | NF54 |  | blood stage | < 100 nM |
| COc1cccc2c(-c3ccc4c(c3O)[C@@H](C)N[C@H](C)C4)c(C)cc(OC)c12 | SYBR Green | NF54 |  | blood stage | 1330 nM |
| CN1CCN(C2CCN(c3nccc4[nH]c(-c5cc(F)cc(F)c5)nc34)CC2)CC1 |  | NF54 |  | blood stage | < 100 nM |
| O=C(O)c1ccccc1NC(=O)c1ccccc1-c1ccccc1 | resazurin | NF54 | 48 h | gametocyte | > 10000 nM |
| Cc1ccc2oc(-c3cc(NC(=O)Cc4ccccc4)ccc3Cl)nc2c1 | SYBR Green |  |  | blood stage | 23400 nM |
| c1ccc(Cn2c(N3CCNCC3)nc3cc(-c4ccccc4)ccc32)cc1 |  | NF54 |  | blood stage | 6960 nM |
| C[C@H]1[C@@H](O)O[C@@H]2O[C@@]3(C)CC[C@H]4[C@H](C)CC[C@@H]1[C@@]24OO3 |  | 3D7 | 72 h | blood stage | 5.8 nM |
